Only some compounds are listed: those with a hit (about 2.2% of all), similar ones and a draw of the others.
ASAP1 inh: inhibitors of human ASAP1 ArfGAP activity, primary screen, biochemical, fluorescence polarization; Arf-GAP with SH3 domain, ANK repeat and PH domain-containing protein 1 (Homo sapiens), …; ASAP1-stimulated ARF1 GTP hydrolysis, GDP FP detection; inhibition, % at 16.5 µM; 360,000 tested, 0.19% active; in the data active = inhibition above about 25%;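 note: 0% = vehicle with enzyme and substrate and 100% = no enzyme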
Target sequence (Q9ULH1 325-724 limits assumed): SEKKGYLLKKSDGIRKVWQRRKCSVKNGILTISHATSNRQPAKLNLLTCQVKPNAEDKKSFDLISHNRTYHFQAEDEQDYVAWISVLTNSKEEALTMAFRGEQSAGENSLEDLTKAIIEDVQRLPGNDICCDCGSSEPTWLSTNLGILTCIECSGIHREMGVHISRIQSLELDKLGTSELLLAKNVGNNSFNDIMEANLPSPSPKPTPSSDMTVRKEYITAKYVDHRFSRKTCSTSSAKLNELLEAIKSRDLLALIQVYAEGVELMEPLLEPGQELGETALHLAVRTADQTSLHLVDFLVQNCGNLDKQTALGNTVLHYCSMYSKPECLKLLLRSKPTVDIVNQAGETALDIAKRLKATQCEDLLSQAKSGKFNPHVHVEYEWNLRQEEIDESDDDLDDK
rCAG RNA binder: binders of r(CAG) RNA repeats, primary screen, biochemical, fluorescence; r(CAG) RNA repeat, TO-PRO-1 dye displacement fluorescence; inhibition, % at 3 µM; 370,000 tested, 1.3% active;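 active = inhibition above the plate cutoff, the mean of all test compounds on that plate plus 3 SD, cut at about 35% in these data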;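 note: 0% = DMSO alone and 100% = 100 µM mitoxantrone as full dye displacement; higher means more dye released from RNA so lower well fluorescence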
NadD block: inhibitors of S. aureus NadD, primary screen, biochemical, colorimetric, uHTS | AID 602399, 2012 | 360,000 tested, 0.78% active | purified NadD enzyme, colorimetric absorbance read-out | inhibition, % at 20 µM | Nicotinate-nucleotide adenylyltransferase NadD (Staphylococcus aureus N315); in the data active = inhibition above about 26%
ARFGAP1 inh: inhibitors of rat ARFGAP1 GAP activity, primary screen, biochemical, fluorescence polarization, GDP tracer; inhibition, % at 16.5 µM; Arfgap1-stimulated ARF1 GTP hydrolysis, GDP FP detection; AID 651572, 2012; 360,000 tested, 0.26% active; ADP-ribosylation factor GTPase-activating protein 1 (Rattus norvegicus), Q62848;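 active = inhibition above a per-plate limit, mean inhibition of low control wells plus 3 SD, cut at about 25% in these data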;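 note: 0% = DMSO wells with enzyme and 100% = wells lacking Arfgap1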
Target sequence (Q62848 1-136 limits assumed): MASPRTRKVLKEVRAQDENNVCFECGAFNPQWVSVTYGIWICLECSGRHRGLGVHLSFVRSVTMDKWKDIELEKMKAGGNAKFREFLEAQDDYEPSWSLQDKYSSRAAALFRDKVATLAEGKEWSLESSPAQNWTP
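Material: rat Arfgap1 catalytic domain, aa 1-136; also added: human ARF1(Δ1-17)-GTP substrate; compound dosing: one concentration, 16.5 µM, DMSO 1.26%; incubation: GTP hydrolysis reaction 2 h at 25 °C; measured by: Tracer-displacement fluorescence polarization with EDTA stop, 620/688 nm; evaluation: % inhibition from polarization; repeats: one replicate per compound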
rCAG bind conf: small molecules binding CAG repeat RNA – biochemical, fluorescence, confirmation. r(CAG) RNA repeat, TO-PRO-1 dye displacement fluorescence. inhibition, % at 3 µM. 4,300 tested, 70% active. shares compounds with rCAG RNA binder;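 active = inhibition above a per-plate cutoff, the mean inhibition of sample wells plus 3 SD, cut at about 35% in these data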;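 note: loss of TO-PRO-1 fluorescence as compound displaces dye from 1x1 AA loop RNA; 0% = DMSO only wells and 100% = 100 µM mitoxantrone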
dCAG dye counter: displacement of TO-PRO-1 from CAG DNA duplex, counter-screen for rCAG RNA repeat binder project, biochemical, fluorescence, TO-PRO-1 dye, d(CAG) DNA oligo; shares compounds with rCAG RNA binder; d(CAG) DNA oligo TO-PRO-1 dye displacement; inhibition, % at 3 µM; 4,300 tested, 94% active;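 active = inhibition above its plate's cutoff, the mean test-well inhibition plus 3 SD, cut at about 4.8% in these data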;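 note: 0% = DNA dye mix with DMSO and 100% = 100 µM mitoxantrone; hits displace the dye from DNA and so lower well fluorescence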
Starred values were filed as active, the others as inactive; / = no result shown.

SMILES	ASAP1 inh	rCAG RNA binder	NadD block	ARFGAP1 inh	rCAG bind conf	dCAG dye counter
CCCOc1ccc(C2C(C(=O)c3cc4ccccc4o3)=C(O)C(=O)N2c2cc(C)on2)cc1OC (stereo not drawn)	5.5	40.2*	17.6	2.7	76.3*	42.4*
Cc1ccccc1S(=O)(=O)NC(=O)C1(C)CCN1C(=O)CC(c1ccccc1)c1ccccc1 (stereo not drawn)	-9.6	47.4*	0.3	-18.7	33.4	7.0*
COc1ccc(S(=O)(=O)NCC2CCCN(C(=O)C3CCCC3)C2)cc1 (stereo not drawn)	7.0	-4.6	-7.7	7.7	/	/
O=C(O)/C(=C\c1ccccc1Cl)c1ccc(S(=O)(=O)N2CCCCC2)s1	14.3	50.7*	7.5	11.7	34.3	9.4*
O=C(NNS(=O)(=O)c1ccccc1[N+](=O)[O-])c1cc2ccccc2cc1O	-9.1	35.9*	4.2	12.3	17.6	7.6*
O=C(NC1CCCCN(Cc2ccc(Cl)cc2)C1=O)c1ccc(-c2ccccc2)cc1 (stereo not drawn)	/	9.6	/	/	/	/
Cc1ccc([N+](=O)[O-])cc1-c1[nH]c(-c2ccc(O)c(O)c2)nc1-c1ccccc1	-9.6	35.5*	30.5*	17.2	37.3*	19.4*
COc1ccc([N+](=O)[O-])cc1NC(=S)NC(NC(=O)C(c1ccccc1)c1ccccc1)C(Cl)(Cl)Cl (stereo not drawn)	19.0	46.9*	25.9	-6.9	38.7*	23.4*
O=C1CC(c2ccco2)CC(O)=C1C=Nc1cc(Cl)ccc1Cl (stereo not drawn)	-1.2	15.2	-2.9	-4.5	/	/
C=CCOc1cccc(C2C(C(=O)c3cc4ccccc4o3)=C(O)C(=O)N2c2cc(C)on2)c1 (stereo not drawn)	-3.5	65.8*	15.5	2.6	76.4*	39.9*
N#C/C(=C\c1ccccc1OCc1ccc(C(=O)O)cc1)c1ccccc1	2.9	34.9*	-3.3	8.9	29.8	5.3*
CCOC(=O)c1ccc(/C=C2/C=C(c3ccccc3)N(c3ccc(Cl)c(C(=O)O)c3)C2=O)cc1	-10.7	60.6*	28.5	-0.3	70.2*	31.9*
CCOC(=O)c1c(NC(=O)/C=C/C(=O)O)sc(C)c1-c1ccc(F)cc1	4.5	31.6	-3.4	4.5	/	/
CCOC(=O)[C@]12CCCC=C1N(Cc1ccc3c(c1)OCO3)C(=O)[C@H](CC(=O)NCCc1ccccc1OC)C2	-7.1	3.0	-6.0	-8.0	/	/
COc1ccc(C2CC(=O)Oc3cc(O)cc(O)c32)cc1 (stereo not drawn)	4.1	0.8	-4.1	15.5	/	/
O=C1c2ccccc2C(c2nnnn2-c2ccc3c(c2)OCCO3)N1CCCN1CCOCC1 (stereo not drawn)	6.9	2.4	-3.6	-3.5	/	/
CC(C)(C)c1ccc(C(=O)NCCC(=O)Nc2ccc(S(=O)(=O)Nc3nccs3)cc2)cc1	-2.5	57.2*	11.1	6.0	54.2*	20.0*
CCc1ccc(OC(C)C(=O)Nc2ccc(S(=O)(=O)Nc3nccs3)cc2)cc1 (stereo not drawn)	-12.8	51.6*	-6.0	-17.6	38.7*	14.1*
Fc1ccc(-c2nc3ccc(Cl)cn3c2Cc2ccccc2C(F)(F)F)cc1	-6.4	38.3*	8.4	-1.7	23.1	2.6
CC(=O)c1ccc(OCC(=O)Nc2ccc3c(c2)CCC3)cc1	-1.3	1.2	-0.7	10.7	/	/
COc1ccc(CCC[C@@H](CCC(=O)N(c2ccccc2)c2ccccc2)CCc2ccccc2)cc1	/	7.7	/	/	/	/
CC(=O)c1cc(-c2ccc(S(C)(=O)=O)cc2)c(=O)n2c1CCC2	/	0.5	/	/	/	/
COC(=O)CNC(=O)CNC(=O)c1nn(-c2ccc(OC)c(OC)c2)c(=O)c2ccccc12	2.2	-1.0	-3.6	4.0	/	/
CC1CCCCC1NC(=O)C(=O)NCC1CCCO1 (stereo not drawn)	-3.7	55.9*	-3.2	12.2	1.2	-1.6
O=C(O)c1ccc(N(Cc2ccccc2)S(=O)(=O)c2ccccc2)cc1	-5.8	5.9	-4.7	12.1	/	/
SMILES	ASAP1 inh	rCAG RNA binder	NadD block	ARFGAP1 inh	rCAG bind conf	dCAG dye counter
COC(=O)C1(C(=O)OC)C[C@H](c2cccs2)N(Cc2ccccc2OC)[C@@H]1c1ccc(F)cc1	6.8	7.8	/	19.5	/	/
CC(C)(C)N1Cc2nnn(Cc3ccccc3)c2-c2cc(N3CCCC3)ccc2S1(=O)=O	/	3.9	/	/	/	/
COc1ccc(OC)c(NC(=O)c2ccccc2N(Cc2ccccc2)C(=O)C(C)Cl)c1 (stereo not drawn)	/	4.7	/	/	/	/
O=C(Nc1cccc([N+](=O)[O-])c1)c1cc2ccccc2cc1O	2.6	39.0*	16.4	-0.5	37.3*	15.8*
COC(=O)[C@]12C[C@H](CC(=O)N3CCCC3)C(=O)N(Cc3ccco3)C1=C[C@H](COCc1ccccc1)O[C@@H]2C	/	2.2	/	/	/	/
CC1(C(=O)NC2CCCCCC2)CCN1C(=O)Cc1ccc(-c2ccccc2)cc1 (stereo not drawn)	1.3	0.5	-9.0	5.5	/	/
CCCN1CCS(=O)(=O)N(Cc2cn(Cc3ccccc3)nn2)C(C(=O)OC)C1 (stereo not drawn)	/	1.8	/	/	/	/
Cc1ccc(-c2csc(NC(=O)/C=C/c3ccco3)c2C(=O)O)cc1	-3.3	57.5*	-0.2	1.9	35.9*	9.6*
CCOC(=O)c1c(NC(=O)/C=C/C(=O)O)sc(C)c1-c1ccc(C)c(C)c1	-1.3	52.8*	6.4	-18.1	52.6*	16.7*
CCN(c1ccc(OC)cc1)S(=O)(=O)c1nnc(NC(=O)COc2ccccc2)s1	-7.1	66.1*	-9.4	0.3	54.0*	19.0*
Cc1cccc(-c2nnc(SCC(=O)Nc3cccc4ccccc34)n2Cc2ccco2)c1	/	4.5	/	/	/	/
CC(C)C[C@H]1CN(CCCC[C@H]2CNC(=O)C(=O)N2Cc2ccccc2)C(=O)C(=O)N1CCC1CCCCC1	15.5	2.0	24.9	6.4	/	/
Cc1ccccc1S(=O)(=O)NC(=O)C1(C)CCN1C(=O)c1ccccc1CCc1ccccc1 (stereo not drawn)	13.3	49.6*	2.7	10.2	41.4*	10.0*
O=C(Nc1cccc(C(=O)O)c1)/C(=C/c1ccc2c(c1)OCO2)NC(=O)c1cccc(Br)c1	-2.4	42.1*	10.0	7.3	25.0	6.1*
CCCCCCCCN1C(=O)N2Cc3cc(F)ccc3C2CS1(=O)=O (stereo not drawn)	/	-1.4	/	/	/	/
CCCCn1nnnc1C1(C)CCC(=O)N1CCOC (stereo not drawn)	-2.3	1.6	-3.5	6.7	/	/
Cc1ccc(-c2nc3ccc(C)cn3c2Cc2ccccc2C(F)(F)F)cc1	8.6	35.7*	1.7	0.4	20.5	4.3
O=C(O)/C(=C\c1cccc([N+](=O)[O-])c1)c1ccc(S(=O)(=O)N2CCCCC2)s1	-13.9	37.6*	-2.9	-4.8	44.1*	14.2*
Cc1ccc(C(=O)NC(C)c2ccc(-n3ccnc3)cc2)o1 (stereo not drawn)	-11.9	1.4	0.3	4.6	/	/

Bioassay records (PubChem)
